An excerpt weighted towards active compounds, which were near 1.3% of everything screened.
PP5 inh = PP5 (human) phosphatase inhibition; P53041; purified PP5c, OMFP substrate fluorescence; inhibition, % at 6.7 µM; 320,000 compounds, 0.18% hits;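 active = inhibition above the campaign's mean inhibition across all tested compounds plus 3 SD, cut at about 9.5% in these data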
PP1 counter = blocks human PP1-alpha phosphatase, a PP5 counter-screen; P62136; purified PP1alpha, OMFP fluorescence; inhibition, % at 6.7 µM; 320,000 compounds, 0.9% hits;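 active = inhibition above the mean inhibition of all tested compounds plus 3 SD, computed separately for each screening campaign, cut at about 15% in these data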
NR2E3 ag-1 = activates human photoreceptor nuclear receptor NR2E3; 320,000 compounds, 0.12% hits; Q9Y5X4; inhibition of corepressor binding, % at 4.78 µM; AID 2300; GST-NR2E3/biotin-RetCOR TR-FRET, 1536-well;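 active = percent inhibition above the cutoff of mean plus 3 SD of all tested compounds, set per screening campaign, cut at about 20% in these data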
Target sequence (Q9Y5X4 whole entry, looked up): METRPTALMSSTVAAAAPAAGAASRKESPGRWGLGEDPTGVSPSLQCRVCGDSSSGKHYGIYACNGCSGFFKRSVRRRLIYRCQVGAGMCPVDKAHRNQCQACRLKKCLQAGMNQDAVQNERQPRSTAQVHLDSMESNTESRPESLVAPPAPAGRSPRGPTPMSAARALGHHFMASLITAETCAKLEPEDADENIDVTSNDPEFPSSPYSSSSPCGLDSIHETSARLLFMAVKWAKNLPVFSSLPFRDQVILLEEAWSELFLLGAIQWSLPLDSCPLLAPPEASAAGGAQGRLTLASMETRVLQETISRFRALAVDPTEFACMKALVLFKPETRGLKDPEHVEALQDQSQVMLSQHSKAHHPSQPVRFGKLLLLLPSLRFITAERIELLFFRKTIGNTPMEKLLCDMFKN
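Test system: GST-NR2E3 and biotin-RetCOR proteins | Quantity: 1.35 nM GST-tagged NR2E3 final | Medium: Tris pH 7.5 | Also added: 7 nM biotin-RetCOR | Dosing: Compound at 4.8 µM, single dose | Timing: 5 h at 4 °C | Detection: Time-resolved FRET | Read-out basis: Percent inhibition | Benchmarks: Biotin wells as high control, 0.6% DMSO wells as low control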
NR2E3 ag-2 = activates human NR2E3 receptor; Q9Y5X4; 360,000 compounds, 0.35% hits; CHO-S Gal4-NCOR/VP16-NR2E3 two-hybrid, luciferase; inhibition of corepressor binding, % at 3.98 µM;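 active = inhibition above the mean of all tested compounds plus 3 SD, cut at about 70% in these data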;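 note: higher means lower luciferase signal from less NR2E3 corepressor binding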
NR2E3 ag confirm = NR2E3 agonism confirmed in two-hybrid assay; inhibition, % at 3.98 µM; CHO-S mammalian two-hybrid NR2E3-NCOR, luciferase luminescence; AID 624378; 2,300 compounds, 51% hits; shares compounds with NR2E3 ag-2;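 active = average inhibition above a cutoff equal to the mean inhibition of all tested compounds plus one SD, cut at about 70% in these data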
GAL4-VP16 luc = counter-screen for NR2E3 agonists: GAL4-VP16 reporter inhibitors; inhibition, % at 3.98 µM; CHO-S GAL4-VP16 luciferase reporter, luminescence; shares compounds with NR2E3 ag-2; AID 624379; 2,300 compounds, 29% hits;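 active = mean inhibition above a cutoff equal to the average over all tested compounds plus one standard deviation, cut at about 70% in these data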;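 note: luciferase from a UAS reporter driven by GAL4-VP16 transactivation; higher means less reporter light so more repression of VP16 activity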
Large screens that a line does not name were inactive (follow-up assays come after a bar, where shown).

Nc1nc2ccc(Cl)cc2cc1C(=O)NCCc1c[nH]c2ccccc12	NR2E3 ag-2 93.1 (no result: PP5 inh, PP1 counter, NR2E3 ag-1) | NR2E3 ag confirm 94.2 | GAL4-VP16 luc 83.1
CCOCCCNC(=S)N(CCO)Cc1cc2cc3c(cc2[nH]c1=O)OCCO3	none
Cc1nnsc1C(=O)NC1CCCc2c1cnn2-c1ccccc1F (centres undefined)	NR2E3 ag-2 82.8 | NR2E3 ag confirm 86.0 | GAL4-VP16 luc inactive
Cc1ccc(S(=O)(=O)NCc2ccncc2)cc1	NR2E3 ag-2 74.1 | NR2E3 ag confirm 71.5 | GAL4-VP16 luc inactive
O=c1c2cc(N3CCOCC3)ccc2[nH]c(=S)n1Cc1cccc(Cl)c1	none
COc1ccccc1-c1cccc(-c2nc(C(=O)Nc3nccs3)cc3c2[C@@H](CCO)N(C(=O)CC2CC2)C3)c1	none (no result: PP5 inh, PP1 counter, NR2E3 ag-1)
CCOc1ccc(S(=O)(=O)NCc2ccncc2)cc1	NR2E3 ag-2 92.0 | NR2E3 ag confirm 95.4 | GAL4-VP16 luc 90.0
Cc1ccc(S(=O)(=O)N2[C@@H](c3ccc(Cl)c(Cl)c3)C(C(=O)O)=C[C@H]2C(C)(C)C)cc1	none (no result: PP5 inh, PP1 counter, NR2E3 ag-1) | NR2E3 ag confirm inactive | GAL4-VP16 luc inactive
Cc1ccsc1/C=C/c1ccc2ccccc2n1	none
CC(=O)NCCc1ccc(S(=O)(=O)NCc2ccc3c(c2)OCO3)cc1	none
CCOc1ccc(CN(C)c2ccc(S(=O)(=O)N3CCN(C)CC3)cc2[N+](=O)[O-])cc1OC	none | NR2E3 ag confirm 77.6 | GAL4-VP16 luc inactive
Cc1ccc(C(C#N)c2ccc(C(=O)c3ccc(F)cc3)cc2)cc1 (centres undefined)	none | NR2E3 ag confirm inactive | GAL4-VP16 luc inactive
O=C1CCCc2c1ccc1ccccc21	none (no result: PP5 inh, PP1 counter, NR2E3 ag-1)
CCCCCCCCn1ccc(=N)cc1	none
CC(=NNC(=S)Nc1ccc(C)cc1)c1ccccn1	NR2E3 ag-2 71.0 (no result: PP5 inh, PP1 counter, NR2E3 ag-1) | NR2E3 ag confirm inactive | GAL4-VP16 luc inactive
COc1ccccc1C#CC1=CC(=O)C[C@H](c2ccc(F)cc2)C1	none (no result: PP5 inh, PP1 counter, NR2E3 ag-1)
O=C(Nc1ccccc1)Nc1cc(OCC(F)(F)F)cc(OCC(F)(F)F)c1	none (no result: PP5 inh, PP1 counter, NR2E3 ag-1) | NR2E3 ag confirm inactive | GAL4-VP16 luc inactive
O=C(NCc1ccc(F)cc1)C(=O)NCC1OCCN1C(=O)c1cccs1 (centres undefined)	none
CCC(C)(C)c1ccc(Oc2cccc(C(=O)O)c2)cc1	none
CCN(CC)S(=O)(=O)c1ccc(S(=O)(=O)Nc2c(C)nn(C)c2C)cc1	none | NR2E3 ag confirm inactive | GAL4-VP16 luc inactive
CC(=O)Nc1ccc(S(=O)(=O)Nc2nc3ccccc3nc2Nc2ccc(S(N)(=O)=O)cc2)cc1	none
COc1ncccc1C(=O)NC1CCCc2c1cnn2-c1cc(C)cc(C)c1 (centres undefined)	none
Cc1cccn2c(Nc3ccccc3)c(-c3ccccn3)nc12	NR2E3 ag-2 82 | NR2E3 ag confirm inactive | GAL4-VP16 luc inactive
Cc1cc(C)n2nc(SCc3cccc(S(=O)(=O)N(C)C)c3)nc2n1	none
O=C(COc1ccc(Br)cc1F)NC1CC1	none (no result: PP5 inh, PP1 counter, NR2E3 ag-1)
CC(=O)OC[C@]1(OC(C)=O)C[C@@]23CC[C@H]4[C@@](C)(CCC[C@@]4(C)C(=O)O)[C@@H]2CC[C@@H]1C3	none
Cc1ccc(-c2csc3ncnc(Sc4nnc(CN5CCCCCC5=O)o4)c23)cc1	none | NR2E3 ag confirm inactive | GAL4-VP16 luc inactive
Cc1cccc(C)c1C(O)c1ncc(-c2ccc(F)cc2)[nH]1 (centres undefined)	none (no result: PP5 inh, PP1 counter, NR2E3 ag-1)
O=C(C1CCN(S(=O)(=O)c2cccnc2)CC1)N1CCN(c2ccccc2Cl)CC1	none
CC1(C(=O)Nc2ccccc2Br)CCN1C(=O)Cc1ccccc1Cl (centres undefined)	none (no result: PP5 inh, PP1 counter, NR2E3 ag-1)
Cc1ccc(Cl)cc1N1CCN(C(=O)COc2ccc(S(=O)(=O)NC(C)C)cc2)CC1	none | NR2E3 ag confirm inactive | GAL4-VP16 luc inactive
Cc1ccc2oc(/N=C(\N)NC(=O)C(C)(C)C)nc2c1	NR2E3 ag-2 91 | NR2E3 ag confirm 92 | GAL4-VP16 luc inactive
CN(C)S(=O)(=O)c1cccc(CSCc2cccc(S(=O)(=O)N(C)C)c2)c1	NR2E3 ag-2 88 | NR2E3 ag confirm 94 | GAL4-VP16 luc 81
Fc1ccc(-n2nnnc2-c2cnc(-c3cccs3)nc2C(F)(F)F)cc1	NR2E3 ag-2 88.3 | NR2E3 ag confirm 91.6 | GAL4-VP16 luc inactive
O=C(c1csc2ccccc12)N1CCN(c2ccc(Cl)c(Cl)c2)CC1	none | NR2E3 ag confirm 81.2 | GAL4-VP16 luc inactive

High-throughput results as filed in PubChem.
